Compound activity deposited in PubChem by Johns Hopkins Ion Channel Center.
Most compounds without a hit are left out; they make up all but 3.5% or so of the library.
RGS4 block: RGS4 inhibitors, primary screen, cell-based, HEK293 M3R inducible RGS4, calcium flux. Regulator of G-protein signaling 4 (Homo sapiens), P49798. Fluo-4 calcium flux; hits give high values; triggered by carbachol at its EC20. B-score at 10 µM. 310,000 compounds, 0.45% hits. AID 463165, 2010;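 active = B-score, a plate-corrected calcium signal, over three deviations above library mean, with baseline fluorescence within five deviations of library mean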;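 note: RGS4 expression induced by doxycycline in cells with stable M3 receptor; B-score is computed from the integrated fluorescence ratio over baseline after carbachol; higher B-score means a larger calcium signal and so more RGS4 inhibition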
Target sequence (P49798 whole entry, looked up): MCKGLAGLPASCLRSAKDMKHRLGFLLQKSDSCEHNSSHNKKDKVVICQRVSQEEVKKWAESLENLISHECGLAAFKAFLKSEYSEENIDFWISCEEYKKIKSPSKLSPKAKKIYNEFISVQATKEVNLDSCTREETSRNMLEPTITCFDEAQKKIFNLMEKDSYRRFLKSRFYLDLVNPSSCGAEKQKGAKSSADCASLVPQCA
MrgX1 PAM: positive allosteric modulators of MrgX1, primary screen, HEK293 cells, Fluo-4 calcium flux; B-score at 10 µM; AID 588675, 2011; FDSS; hits give high values; 310,000 compounds, 0.63% hits; Mas-related G-protein coupled receptor member X1 (Homo sapiens), Q96LB2;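 active = plate-corrected calcium response at least 3 library SD above typical, normal starting fluorescence, not activating the receptor alone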;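 note: compound read alongside a low EC10 to EC30 dose of BAM8-22 agonist; peak minus trough fluorescence over baseline measured at the second addition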
Target sequence (Q96LB2 whole entry, looked up): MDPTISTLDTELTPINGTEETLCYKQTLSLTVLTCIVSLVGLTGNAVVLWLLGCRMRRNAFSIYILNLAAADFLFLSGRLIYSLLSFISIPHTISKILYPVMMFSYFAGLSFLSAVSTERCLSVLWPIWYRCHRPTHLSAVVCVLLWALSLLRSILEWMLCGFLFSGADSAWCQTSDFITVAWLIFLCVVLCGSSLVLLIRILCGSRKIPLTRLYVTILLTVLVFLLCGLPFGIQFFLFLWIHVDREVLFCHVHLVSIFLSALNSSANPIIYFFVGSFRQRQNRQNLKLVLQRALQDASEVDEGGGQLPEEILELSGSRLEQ
MrgX1 ag: agonists of human MrgX1 receptor, primary screen, HEK293 cells, Fluo-4 calcium flux; 310,000 compounds, 0.44% hits; B-score at 10 µM; AID 588627, 2011; Fluo-4 calcium fluorescence, agonist mode; hits give high values; Mas-related G-protein coupled receptor member X1 (Homo sapiens), Q96LB2;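 active = calcium response B-score plate-corrected fluorescence ratio at least 3 library SD, with starting fluorescence B-score inside 5 SD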
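Assay system: MrgX1-expressing HEK293 cells / Amount: fifteen thousand cells per well / Doses: test compound in the initial addition of three / Timing: cells plated overnight, dye loaded 0.5 h 37 °C, 0.5 h room temperature / Technique: kinetic calcium dye fluorescence, Fluo-4 NW / Control set: positive and negative controls per plate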
RGS4 pot: RGS4 potentiators or activators, primary screen, cell-based, HEK293 M3R inducible RGS4, calcium flux. B-score at 10 µM. AID 463111, 2010. carbachol calcium flux Fluo4; hits give low values. 310,000 compounds, 0.92% hits;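 active = B-score of the integrated calcium signal more than 4 SD below the library mean, with starting fluorescence not abnormally high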;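 note: negative B-score means reduced calcium response which marks RGS4 activation or potentiation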
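test system = M3R-expressing HEK293 line, RGS4 induced by doxycycline | probe or stimulus = carbachol at ECmax as muscarinic agonist stimulus | timing = dye loading 30 min 37 °C, buffer rest 30 min RT | signal = calcium dye Fluo4 fluorescence | evaluation = B score from integrated fluorescence ratio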
MrgX1 antag: antagonists of human MrgX1 receptor, primary screen, HEK293 cells, Fluo-4 calcium flux | BAM8-22 antagonism; hits give low values | 310,000 compounds, 1.3% hits | B-score at 10 µM | Mas-related G-protein coupled receptor member X1 (Homo sapiens), Q96LB2;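 active = calcium-response B-score plate-corrected more than 3 library SD below zero, starting fluorescence within 5 deviations, no agonist response on first addition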;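 note: peak minus trough fluorescence over baseline after final BAM8-22 challenge near maximal dose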
RGS4 block valid: enhanced carbachol calcium response, M3R/RGS4 cells, RGS4 inhibitor project, cell-based, validation screen, HEK293 M3R/RGS4, calcium flux; shares compounds with RGS4 block; carbachol calcium Fluo-4 fluorescence; carbachol added at its EC20; 0 = buffer wells, 100 = carbachol control; calcium response, % at 10 µM; 1,700 compounds, 65% hits; AID 492999, 2010;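 active = duplicate-averaged calcium response above the buffer-only control mean plus 5 SD of those controls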;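 note: integrated fluorescence ratio F max minus min over baseline F0; higher response in RGS4-induced cells means RGS4 inhibition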
M3R Ca ctr: carbachol calcium response in non-induced M3R cells, confirmation, counter-screen for RGS4 inhibitor project, cell-based, HEK293 M3R; shares compounds with RGS4 block; carbachol calcium Fluo-4; submaximal (EC20) carbachol stimulus; buffer wells 0%, carbachol control wells 100%; 1,900 compounds, 20% hits; activity (percent), % at 10 µM; call rule not given here;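 note: RGS4 induction absent so cells express M3R without RGS4; higher means more calcium signal and flags a non-specific hit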
M3R basal Ca ctr: second RGS4 inhibitor counter-screen in uninduced cells lacking carbachol; shares compounds with RGS4 block; HEK293 M3R/RGS4 non-induced, Fluo-4 calcium, no carbachol; normalised: buffer wells 0%, carbachol wells 100%; calcium response (agonist-mode artifact), % at 10 µM; 1,900 compounds, 22% hits;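 active = duplicate-averaged calcium rise in uninduced cells above buffer wells' mean plus 5 SD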
* hit, by the source's call; i = inactive; x = not tested or not shown.

SMILES	RGS4 block	MrgX1 PAM	MrgX1 ag	RGS4 pot	MrgX1 antag	RGS4 block valid	M3R Ca ctr	M3R basal Ca ctr
COc1ccc2c(c1)c(C(=O)CN1CCC(C(N)=O)CC1)c(C)n2C	i	i	i	i	i	i	i	i
CCOC(=O)C(=N/O)/C(C)=N/NC(=O)C(=O)Nc1ccc(Cl)cc1	i	i	i	i	i	x	x	x
CS(=O)(=O)c1ccc(C(=O)NCc2ccc(F)cc2)cc1	i	i	i	i	i	x	x	x
O=C(NCc1ccccc1)OCCN1CCN(Cc2ccccc2)CCC1=O	i	i	i	i	i	x	x	x
Nc1nc(Nc2ccc(Cl)cc2)nc(NCc2ccco2)c1[N+](=O)[O-]	i	i	i	i	i	x	i	i
CNc1nc(C)nc(-n2nc(C)cc2C)n1	i	i	i	i	i	x	x	x
Cc1ccc(OCC(=O)NNC(=O)c2ccco2)c(C)c1	30*	i	i	i	i	i	i	i
O=C1ON=C(c2ccccc2)/C1=C/c1ccc(O)cc1	11*	i	i	i	i	24%*	i	22%*
CCOC(=O)c1sc(N2C(=O)C(O)=C(C(=O)c3ccco3)C2c2cccc([N+](=O)[O-])c2)nc1C (stereo not drawn)	i	i	i	i	i	i	i	i
c1cn2c(NC3CCCCC3)c(-c3ccc(SC4CCCCC4)cc3)nc2cn1	i	i	i	i	i	x	x	x
COc1ccc(-c2c(=O)n(OC)c3ccccc3[n+]2[O-])cc1OC	7.2*	i	i	i	i	i	i	i
Cc1ccc([C@H]2C(C#N)=C(N)Oc3cc(C)oc(=O)c32)o1	6.9*	i	i	i	i	26%*	i	i
Cc1c(CCC(=O)N[C@@H](C)C(=O)O)c(=O)oc2cc3occ(-c4ccccc4)c3cc12	i	i	i	i	i	x	x	x
OC(CNCC(c1ccc(Cl)cc1Cl)c1c[nH]c2ccccc12)c1ccccc1 (stereo not drawn)	4.9*	i	i	i	i	17%*	i	14%*
CCn1c(/N=C/c2c[nH]c3ccccc23)nc2ccccc21	i	i	i	i	i	x	i	i
O=C(CCNc1ccc(F)c(Cl)c1)c1ccco1	i	i	i	i	i	x	x	x
O=C(Nc1ccc2c(c1)OCCO2)C1CCCN(S(=O)(=O)Cc2ccccc2)C1 (stereo not drawn)	i	i	i	i	i	x	x	x
CCOc1ccc(N(CC(=O)NC2CCCCC2)S(=O)(=O)c2c(C)noc2C)cc1	i	i	i	i	i	x	x	x
OCCN(CCO)c1ccc(C(c2ccccc2Cl)c2ccc(N(CCO)CCO)cc2Cl)c(Cl)c1	i	i	i	i	i	i	i	15%*
CCOC(=O)c1sc(C)c2c(=O)n(Cc3ccc(Cl)cc3)cnc12	i	i	i	i	i	x	x	x
COc1ccc(NC(=O)CN(C)C(=O)CSCC(=O)Nc2ccc(C)cc2)cc1	i	i	i	i	i	x	x	x
CCOCCCNCc1cc(Br)ccc1OCc1ccccc1	i	i	i	i	i	x	x	x
CC(C)(C)C1CCc2nc(NC(=O)Cc3cn4ccsc4n3)sc2C1 (stereo not drawn)	7.1*	i	i	i	i	16%*	i	i
CCOC(=O)c1cnc(=O)[nH]c1C	i	i	i	i	i	x	x	x
C=CCn1c(SCCOc2ccccc2)nnc1C(C)NC(=O)c1ccccc1 (stereo not drawn)	i	i	i	i	i	x	x	x
SMILES	RGS4 block	MrgX1 PAM	MrgX1 ag	RGS4 pot	MrgX1 antag	RGS4 block valid	M3R Ca ctr	M3R basal Ca ctr
CC(C)Sc1cc(N2CCCC2)nc(-c2ccccc2)n1	6.2*	i	i	i	i	23%*	51%*	i
C=CCOc1ccc(/C=C2/C(=O)ON=C2C)cc1OC	9.4*	i	i	i	i	18%*	i	16%*
O=C(CC1C(=O)NCCN1C(=O)c1ccc(Cl)cc1)Nc1ccc(F)cc1 (stereo not drawn)	i	i	i	i	i	i	i	i
COc1cccc(/C=C2/C(=O)NN(c3ccccc3)C2=O)c1	7.5*	i	i	i	i	i	i	8.0%*
Cc1ccc(NC(=O)c2c(C)nc3sc(C(=O)NC4CCCC4)c(N)c3c2-c2ccco2)c(C)c1	i	i	i	i	i	x	x	x
CCC1=C(OC(=O)N(CC)CC)N2C(=O)OC(=NCC3CC3)[C@]2(C)[C@H]2C1=CC[C@H]1C(=O)N(CC)C(=O)[C@H]12	i	i	i	i	i	x	x	x
CN(CC(=O)Nc1ccc(F)cc1)C(=O)COC(=O)Cc1c(F)cccc1Cl	i	i	i	i	i	x	x	x
O=C(NCc1ccc(F)cc1)c1ccc(S(=O)(=O)Nc2cccc(C(F)(F)F)c2)cc1	5.2*	i	i	i	i	16%*	i	18%*
O=C(c1ccco1)N1CCN(c2ncnc3c(-c4ccccc4)nsc23)CC1	i	i	i	i	i	x	i	i
